This passage reports IC50 and Ratio IC50 results from ChEMBL document CHEMBL3739392, “Development of highly potent phosphodiesterase 10A (PDE10A) inhibitors: Synthesis and in vitro evaluation of 1,8-dipyridinyl- and 1-pyridinyl-substituted imidazo[1,5-a]quinoxalines” (Eur J Med Chem, 2016).

Structures are written as SMILES. pIC50: −log10 of the molar value.

Test [1] has as its target cGMP-dependent 3',5'-cyclic phosphodiesterase (Homo sapiens, UniProt O00408). The test is described as follows: Inhibition of cGMP activated human recombinant PDE2A using [3H]cAMP as substrate after 30 mins by scintillation proximity assay. A digest of the protocol:
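PDE2A (NM002599) activated with 1 µM cGMP; substrate 0.5 µM [3H]cAMP; scintillation proximity read-out at varied inhibitor concentrations with fixed enzyme amount; IC50 from two-parameter Hill model.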
(In a scintillation proximity assay essentially only radioactivity close to the scintillant gives light.)

In test [2] the target is cAMP and cAMP-inhibited cGMP 3',5'-cyclic phosphodiesterase 10A (Homo sapiens, UniProt Q9Y233). The test is described as follows: Inhibition of human recombinant PDE10A1 expressed in baculovirus infected insect SF21 cells using [3H]cAMP as substrate after 30 mins by scintillation proximity assay. A digest of the protocol: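 Cytosolic PDE10A1 from Sf21 lysate (sonication in Tris-HCl/EDTA/sucrose pH 7.4, 48000 g supernatant, stored -70°C). Assay in 50 mM Tris-HCl/5 mM MgCl2 with 0.1 µM [3H]cAMP, started by substrate, 37°C for 30 min; stopped with Ysi-SPA beads, settled 1 h, scintillation counting. Enzyme amount optimized per preparation; no-enzyme blank for non-specific activity; IC50 by two-parameter Hill model.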

For the next test, the species on record is Homo sapiens. In words: Selectivity factor, ratio of IC50 for human recombinant PDE2A to IC50 for human recombinant PDE10A1.
Test [3] concerns the target 3',5'-cyclic-AMP phosphodiesterase 4A (Homo sapiens, UniProt P27815). In words: Inhibition of human PDE4A using [3H]cAMP as substrate after 30 mins by scintillation proximity assay.
In test [4] the target is Dual 3',5'-cyclic-AMP and -GMP phosphodiesterase 11A (Homo sapiens, UniProt Q9HCR9). The test is described as follows: Inhibition of human PDE11A using [3H]cAMP as substrate after 30 mins by scintillation proximity assay.
The target of test [5] is Dual specificity calcium/calmodulin-dependent 3',5'-cyclic nucleotide phosphodiesterase 1B (Homo sapiens, UniProt Q01064). The test is described as follows: Inhibition of human PDE1B using [3H]cAMP as substrate after 30 mins by scintillation proximity assay.
The nature of test [6]: Inhibition of bovine PDE6 using [3H]cAMP as substrate after 30 mins by scintillation proximity assay. Set-up: species or system Bos taurus.
The target of test [7] is cGMP-inhibited 3',5'-cyclic phosphodiesterase 3A (Homo sapiens, UniProt Q14432). In words: Inhibition of human PDE3A using [3H]cAMP as substrate after 30 mins by scintillation proximity assay.
Test [8] deals with 3',5'-cyclic-AMP phosphodiesterase 7B (Homo sapiens, UniProt Q9NP56). In words: Inhibition of human PDE7B using [3H]cAMP as substrate after 30 mins by scintillation proximity assay.
Test [9] addresses High affinity cGMP-specific 3',5'-cyclic phosphodiesterase 9A (Homo sapiens, UniProt O76083). The test is described as follows: Inhibition of human PDE9A using [3H]cAMP as substrate after 30 mins by scintillation proximity assay.
Test [10] addresses High affinity cAMP-specific and IBMX-insensitive 3',5'-cyclic phosphodiesterase 8A (Homo sapiens, UniProt O60658). The test is described as follows: Inhibition of human PDE8A using [3H]cAMP as substrate after 30 mins by scintillation proximity assay.
Test [11] concerns the target cGMP-specific 3',5'-cyclic phosphodiesterase (Homo sapiens, UniProt O76074). In words: Inhibition of human PDE5A using [3H]cAMP as substrate after 30 mins by scintillation proximity assay.

Chain of High affinity cAMP-specific and IBMX-insensitive 3',5'-cyclic phosphodiesterase 8A (O60658 whole entry): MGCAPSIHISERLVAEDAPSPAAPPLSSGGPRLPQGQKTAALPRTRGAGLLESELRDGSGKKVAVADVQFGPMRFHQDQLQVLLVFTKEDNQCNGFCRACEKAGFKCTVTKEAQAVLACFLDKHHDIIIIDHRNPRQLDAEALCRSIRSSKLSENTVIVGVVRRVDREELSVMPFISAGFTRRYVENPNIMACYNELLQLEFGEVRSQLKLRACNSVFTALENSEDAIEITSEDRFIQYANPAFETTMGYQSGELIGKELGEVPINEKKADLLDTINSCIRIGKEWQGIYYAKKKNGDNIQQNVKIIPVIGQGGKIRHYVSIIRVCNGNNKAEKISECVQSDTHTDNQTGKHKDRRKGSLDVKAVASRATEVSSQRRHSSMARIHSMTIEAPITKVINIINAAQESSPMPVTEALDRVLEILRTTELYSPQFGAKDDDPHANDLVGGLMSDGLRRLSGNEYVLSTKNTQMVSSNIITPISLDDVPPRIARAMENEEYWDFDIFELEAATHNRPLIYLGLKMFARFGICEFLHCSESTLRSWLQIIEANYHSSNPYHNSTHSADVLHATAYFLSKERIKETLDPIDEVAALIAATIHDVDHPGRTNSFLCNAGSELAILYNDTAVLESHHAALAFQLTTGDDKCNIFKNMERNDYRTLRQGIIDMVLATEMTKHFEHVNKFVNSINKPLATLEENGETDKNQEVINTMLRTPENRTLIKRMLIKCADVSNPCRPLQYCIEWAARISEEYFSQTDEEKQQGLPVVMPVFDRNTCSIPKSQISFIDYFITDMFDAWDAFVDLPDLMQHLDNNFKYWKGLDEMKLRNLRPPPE
Chain of 3',5'-cyclic-AMP phosphodiesterase 4A (P27815 whole entry): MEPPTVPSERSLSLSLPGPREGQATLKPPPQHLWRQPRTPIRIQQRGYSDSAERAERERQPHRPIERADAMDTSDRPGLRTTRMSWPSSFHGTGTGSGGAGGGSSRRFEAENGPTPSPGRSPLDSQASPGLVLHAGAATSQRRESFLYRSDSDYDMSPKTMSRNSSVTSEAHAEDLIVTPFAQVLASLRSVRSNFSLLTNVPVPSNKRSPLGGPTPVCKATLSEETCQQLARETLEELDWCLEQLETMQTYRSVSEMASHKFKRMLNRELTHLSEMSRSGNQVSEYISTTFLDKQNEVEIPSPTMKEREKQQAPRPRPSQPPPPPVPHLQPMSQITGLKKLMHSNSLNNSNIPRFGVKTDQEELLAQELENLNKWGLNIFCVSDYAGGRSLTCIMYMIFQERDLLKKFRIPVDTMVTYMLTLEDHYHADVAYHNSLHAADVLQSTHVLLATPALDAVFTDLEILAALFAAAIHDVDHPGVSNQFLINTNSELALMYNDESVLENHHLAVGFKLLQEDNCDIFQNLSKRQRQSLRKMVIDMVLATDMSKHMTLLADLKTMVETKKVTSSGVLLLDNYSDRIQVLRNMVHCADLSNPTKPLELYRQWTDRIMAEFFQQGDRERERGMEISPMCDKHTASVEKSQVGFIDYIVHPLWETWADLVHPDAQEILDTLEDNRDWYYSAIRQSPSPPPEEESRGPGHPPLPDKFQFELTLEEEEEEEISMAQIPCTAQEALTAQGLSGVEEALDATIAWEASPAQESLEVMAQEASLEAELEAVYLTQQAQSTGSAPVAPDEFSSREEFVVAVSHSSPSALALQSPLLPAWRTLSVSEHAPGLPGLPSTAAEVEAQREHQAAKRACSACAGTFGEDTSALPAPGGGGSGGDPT
Chain of Dual 3',5'-cyclic-AMP and -GMP phosphodiesterase 11A (Q9HCR9 whole entry): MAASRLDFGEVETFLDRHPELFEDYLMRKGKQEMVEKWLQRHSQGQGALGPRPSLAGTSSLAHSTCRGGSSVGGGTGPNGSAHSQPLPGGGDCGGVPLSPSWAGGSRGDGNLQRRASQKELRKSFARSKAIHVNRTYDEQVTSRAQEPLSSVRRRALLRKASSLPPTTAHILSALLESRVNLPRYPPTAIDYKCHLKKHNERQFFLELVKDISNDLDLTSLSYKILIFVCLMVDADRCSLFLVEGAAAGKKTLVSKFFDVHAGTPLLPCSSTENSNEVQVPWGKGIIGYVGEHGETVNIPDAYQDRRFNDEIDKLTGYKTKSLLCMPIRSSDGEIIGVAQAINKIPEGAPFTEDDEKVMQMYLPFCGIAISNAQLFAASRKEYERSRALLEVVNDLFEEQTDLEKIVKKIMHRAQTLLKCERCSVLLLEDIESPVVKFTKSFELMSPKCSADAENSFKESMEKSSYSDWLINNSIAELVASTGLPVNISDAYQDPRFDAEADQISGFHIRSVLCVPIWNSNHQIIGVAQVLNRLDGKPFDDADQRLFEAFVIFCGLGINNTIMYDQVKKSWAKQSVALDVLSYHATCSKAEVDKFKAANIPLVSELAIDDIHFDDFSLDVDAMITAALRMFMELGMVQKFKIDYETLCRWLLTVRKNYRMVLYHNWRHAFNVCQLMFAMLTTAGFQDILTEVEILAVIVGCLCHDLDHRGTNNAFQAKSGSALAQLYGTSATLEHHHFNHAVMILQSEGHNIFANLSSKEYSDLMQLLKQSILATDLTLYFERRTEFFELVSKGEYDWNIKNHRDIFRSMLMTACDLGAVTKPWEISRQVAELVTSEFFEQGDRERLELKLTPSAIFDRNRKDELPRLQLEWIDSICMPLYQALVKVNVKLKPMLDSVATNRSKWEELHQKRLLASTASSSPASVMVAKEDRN
Chain of cAMP and cAMP-inhibited cGMP 3',5'-cyclic phosphodiesterase 10A (Q9Y233 whole entry): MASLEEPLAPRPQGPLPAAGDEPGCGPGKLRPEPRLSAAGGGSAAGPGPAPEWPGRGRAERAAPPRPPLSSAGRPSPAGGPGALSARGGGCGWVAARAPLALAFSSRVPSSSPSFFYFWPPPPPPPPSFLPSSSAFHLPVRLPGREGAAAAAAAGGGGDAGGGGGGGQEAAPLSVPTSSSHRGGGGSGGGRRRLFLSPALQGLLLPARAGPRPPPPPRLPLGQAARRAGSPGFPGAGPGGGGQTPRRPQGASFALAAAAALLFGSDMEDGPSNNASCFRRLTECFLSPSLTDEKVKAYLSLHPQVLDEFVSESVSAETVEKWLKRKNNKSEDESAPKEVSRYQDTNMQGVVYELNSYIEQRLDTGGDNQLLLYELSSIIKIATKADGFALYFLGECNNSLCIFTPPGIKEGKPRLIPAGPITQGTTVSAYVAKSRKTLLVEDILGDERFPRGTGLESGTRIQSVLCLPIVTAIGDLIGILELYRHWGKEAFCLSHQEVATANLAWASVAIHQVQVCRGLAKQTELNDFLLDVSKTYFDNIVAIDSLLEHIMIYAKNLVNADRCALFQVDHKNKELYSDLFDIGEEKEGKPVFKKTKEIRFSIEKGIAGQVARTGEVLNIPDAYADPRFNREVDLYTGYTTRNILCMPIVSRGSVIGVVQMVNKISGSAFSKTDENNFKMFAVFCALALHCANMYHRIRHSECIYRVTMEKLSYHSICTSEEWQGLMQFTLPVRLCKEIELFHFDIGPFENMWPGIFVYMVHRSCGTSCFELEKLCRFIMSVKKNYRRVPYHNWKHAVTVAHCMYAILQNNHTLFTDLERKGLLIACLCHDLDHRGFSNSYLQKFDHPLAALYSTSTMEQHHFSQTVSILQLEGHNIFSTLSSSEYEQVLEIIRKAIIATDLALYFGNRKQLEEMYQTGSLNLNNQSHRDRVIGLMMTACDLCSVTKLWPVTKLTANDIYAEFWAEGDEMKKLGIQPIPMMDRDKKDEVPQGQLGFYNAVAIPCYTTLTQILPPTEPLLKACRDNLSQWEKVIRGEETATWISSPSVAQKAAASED
Chain of cGMP-dependent 3',5'-cyclic phosphodiesterase (O00408 whole entry): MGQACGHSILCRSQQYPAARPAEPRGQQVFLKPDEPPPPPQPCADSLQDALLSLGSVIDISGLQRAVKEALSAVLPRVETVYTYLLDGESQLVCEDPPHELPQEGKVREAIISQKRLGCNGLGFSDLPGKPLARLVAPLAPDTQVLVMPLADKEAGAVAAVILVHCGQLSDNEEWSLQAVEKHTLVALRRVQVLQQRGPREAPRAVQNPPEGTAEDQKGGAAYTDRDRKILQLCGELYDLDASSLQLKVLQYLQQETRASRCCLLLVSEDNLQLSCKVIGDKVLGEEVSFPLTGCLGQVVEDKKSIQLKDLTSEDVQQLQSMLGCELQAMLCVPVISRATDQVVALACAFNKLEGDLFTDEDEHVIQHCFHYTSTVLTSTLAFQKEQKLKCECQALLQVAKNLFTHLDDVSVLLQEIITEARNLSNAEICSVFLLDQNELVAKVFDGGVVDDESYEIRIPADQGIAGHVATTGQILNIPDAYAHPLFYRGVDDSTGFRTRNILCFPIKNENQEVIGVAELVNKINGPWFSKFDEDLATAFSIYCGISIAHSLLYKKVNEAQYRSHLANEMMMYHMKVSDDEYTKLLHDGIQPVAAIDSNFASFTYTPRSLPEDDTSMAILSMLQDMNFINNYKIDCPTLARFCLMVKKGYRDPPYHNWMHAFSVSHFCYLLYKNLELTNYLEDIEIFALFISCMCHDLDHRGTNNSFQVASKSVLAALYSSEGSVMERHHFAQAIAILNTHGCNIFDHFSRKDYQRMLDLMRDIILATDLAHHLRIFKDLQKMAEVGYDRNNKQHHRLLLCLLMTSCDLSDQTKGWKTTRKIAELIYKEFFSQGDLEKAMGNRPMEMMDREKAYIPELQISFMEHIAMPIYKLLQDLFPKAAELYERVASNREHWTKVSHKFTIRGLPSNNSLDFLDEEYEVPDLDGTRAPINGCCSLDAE
Chain of 3',5'-cyclic-AMP phosphodiesterase 7B (Q9NP56 whole entry): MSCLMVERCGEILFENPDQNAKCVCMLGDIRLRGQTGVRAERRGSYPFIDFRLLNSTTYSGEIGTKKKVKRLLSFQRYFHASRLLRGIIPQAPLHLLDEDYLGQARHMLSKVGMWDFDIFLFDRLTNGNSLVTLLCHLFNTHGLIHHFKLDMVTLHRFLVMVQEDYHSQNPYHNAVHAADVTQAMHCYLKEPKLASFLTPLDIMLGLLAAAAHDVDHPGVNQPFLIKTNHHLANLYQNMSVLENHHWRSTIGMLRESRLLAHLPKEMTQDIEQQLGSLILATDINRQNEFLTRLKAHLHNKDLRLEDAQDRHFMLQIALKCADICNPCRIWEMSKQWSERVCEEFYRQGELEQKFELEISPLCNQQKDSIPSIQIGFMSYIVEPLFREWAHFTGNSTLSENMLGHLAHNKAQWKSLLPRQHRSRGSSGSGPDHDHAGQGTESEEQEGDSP

As to `COc1cc(-c2ccnc(F)c2)cc2c1nc(C)c1c(C)nc(-c3ccnc(F)c3)n12`, the pIC50 is 6.32 in test [1] and 8.80 in test [2]. In addition, the Ratio IC50 in the test filed under Homo sapiens was found to be 306.

Consider `COc1cc2ncnc(N3CC[C@@H](Oc4cnc5ccccc5n4)C3)c2cc1OC`, for which the pIC50 in test [2] is 7.80.

Turning to `COc1cc(C#N)cc2c1nc(C)c1c(C)nc(-c3cccnc3F)n12`, the results for the negative logarithm of the IC50 (pIC50) in test [1] and in test [2] were 7.01 and 8.77, respectively. The Ratio IC50 in the test filed under Homo sapiens was 58.

As to `COc1cc(Br)cc2c1nc(C)c1c(C)nc(-c3cccnc3F)n12`, the negative logarithm of the IC50 (pIC50) was < 6.00 in test [3]; 7.62 in test [1]; 6.31 in test [4]; < 6.00 in test [5]; 6.36 in [6]; 9.92 in test [2]. Also, the pIC50 in [7] was < 6.00; in test [8] it was < 6.00; in [9] it was < 6.00; in test [10], < 6.00; in test [11], 6.22. For the same molecule, the Ratio IC50 in the test listed under Homo sapiens was determined as 199.

Take `COc1cc(-c2cccnc2)cc2c1nc(C)c1c(C)nc(-c3ccc(F)nc3)n12`: the pIC50 in test [3] was < 6.00; in test [1], 7.10; in [4], 6.40; in [5], < 6.00; in test [6], 6.25; in test [2] it was 9.06. Moreover, the pIC50 in test [7] is < 6.00; in test [8] it was < 6.00; in test [9] it was < 6.00; in test [10] it was < 6.00; in [11], 6.64. Also, the Ratio IC50 in the test filed under Homo sapiens is 90.

Take `COc1cc(Br)cc2c1nc(C)c1c(C)nc(-c3ccnc(F)c3)n12`: the negative-log IC50 (pIC50) was < 6.00 in test [1] and 8.50 in [2]. The Ratio IC50 in the test filed under Homo sapiens is > 312.

`COc1cc(-c2ccc(F)nc2)cc2c1nc(C)c1c(C)nc(Br)n12`: the negative-log IC50 (pIC50) in [1] was < 6.00; in test [2] it was 7.99. For the same molecule, in the test listed under Homo sapiens, the Ratio IC50 was > 97.

With `COc1cc(-c2ccc(F)nc2)cc2c1nc(C)c1c(C)nc(-c3cccnc3)n12`, the pIC50 is < 6.00 in test [3]; 7.53 in [1]; 6.54 in test [4]; < 6.00 in [5]; 6.20 in test [6]; 9.48 in test [2]. For the same molecule, the negative-log IC50 (pIC50) was < 6.00 in test [7]; < 6.00 in [8]; < 6.00 in [9]; < 6.00 in [10]; 6.55 in test [11]. Further, the Ratio IC50 in the test listed under Homo sapiens was 88.

For `COc1cc(-c2ccc(F)nc2)cc2c1nc(C)c1c(C)nc(-c3ccncc3)n12`, the pIC50 was 6.08 in test [3]; 7.18 in test [1]; < 6.00 in test [4]; < 6.00 in test [5]; < 6.00 in test [6]; 9.39 in [2]. Besides, the pIC50 in test [7] is < 6.00; in [8], < 6.00; in [9] it was < 6.00; in test [10], < 6.00; in [11], 6.70. Besides, in the test filed under Homo sapiens, the Ratio IC50 is 160.

On to `COc1cc(-c2ccncc2)cc2c1nc(C)c1c(C)nc(-c3ccc(F)nc3)n12`, for which the pIC50 was < 6.00 in [3]; 6.79 in test [1]; 6.38 in test [4]; < 6.00 in [5]; 6.23 in test [6]; 9.00 in test [2]. The pIC50 was < 6.00 in test [7]; > 6.00 in test [8]; < 6.00 in [9]; < 6.00 in [10]; 6.71 in test [11]. For the same molecule, the Ratio IC50 in the test listed under Homo sapiens came to 164.

For `COc1cc(-c2ccc(F)nc2)cc2c1nc(C)c1c(C)nc(-c3ccc(F)nc3)n12`, the pIC50 in [3] was < 6.00; in test [1], 6.40; in [4], < 6.00; in test [5], < 6.00; in test [6], < 6.00; in [2] it was 8.48. In addition, the pIC50 in test [7], in test [8], in test [9], in test [10] and in [11] was < 6.00 in each case. The Ratio IC50 in the test filed under Homo sapiens was 120.

As to `COc1cc(C#N)cc2c1nc(C)c1c(C)nc(-c3ccc(F)nc3)n12`, the pIC50 in test [1] is < 6.00; in test [2], 7.69. In addition, the Ratio IC50 in the test filed under Homo sapiens is > 49.

Turning to `COc1cc(-c2cccnc2)cc2c1nc(C)c1c(C)nc(-c3cccnc3)n12`, the pIC50 in [3] is 6.00; in test [1] it was 7.96; in test [4] it was 6.54; in [5], < 6.00; in [6] it was 6.37; in test [2] it was 9.96. Moreover, the pIC50 was < 6.00 in [7]; < 6.00 in [8]; < 6.00 in test [9]; < 6.00 in [10]; 6.63 in test [11]. For the same molecule, in the test filed under Homo sapiens, the Ratio IC50 was found to be 99.

Regarding `COc1cc(Br)cc2c1nc(C)c1c(C)nc(-c3ccc(F)nc3)n12`, the pIC50 in test [3] is < 6.00; in [1] it was < 6.00; in [4], < 6.00; in test [5] it was < 6.00; in test [6] it was < 6.00; in test [2], 8.53. Further, the negative logarithm of the IC50 (pIC50) in test [7], in [8], in test [9], in test [10] and in [11] was < 6.00 throughout. Moreover, the Ratio IC50 in the test listed under Homo sapiens is > 339.

Consider `COc1cc(-c2ccc(F)nc2)cc2c1nc(C)c1c(C)ncn12`, for which the pIC50 in test [1] was < 6.00; in [2], 7.58. The Ratio IC50 in the test filed under Homo sapiens was > 38.

`COc1cc(-c2cccnc2F)cc2c1nc(C)c1c(C)nc(-c3cccnc3F)n12`: the pIC50 is 8.69 in test [1] and 10.32 in test [2]. For the same molecule, the Ratio IC50 in the test filed under Homo sapiens stood at 43.

As to `COc1cc(-c2cccnc2)cc2c1nc(C)c1c(C)nc(-c3cccnc3F)n12`, the negative logarithm of the IC50 (pIC50) was > 6.00 in test [3]; 8.46 in test [1]; 6.34 in test [4]; < 6.00 in test [5]; 6.75 in test [6]; 10.43 in [2]. The pIC50 in test [7] was < 6.00; in test [8] it was < 6.00; in [9], < 6.00; in test [10], < 6.00; in test [11], 7.04. Moreover, the Ratio IC50 in the test filed under Homo sapiens was found to be 94.

As to `COc1cc(-c2cccnc2)cc2c1nc(C)c1c(C)nc(-c3ccnc(F)c3)n12`, the pIC50 in test [1] is 7.33; in test [2], 9.34. In addition, in the test filed under Homo sapiens, the Ratio IC50 was found to be 102.

A word on the pIC50: it is the negative decadic logarithm of the IC50, by convention in mol/L.
